Experiment [1] is described as follows: Inhibition of lipoxygenase using linoleic acid as substrate at 0.5 mM after 10 mins preincubation. The method, boiled down: (§1)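 Purified lipoxygenase (600 units per well) in 100 mM sodium phosphate buffer pH 8.0, with test compound. Pre-read at 234 nm, preincubated 10 min at 25 °C, then started with linoleic acid. Absorbance change at 234 nm read after 6 min. Percent inhibition tested at 0.5 mM. IC50 obtained from dilutions of compounds exceeding 50% inhibition. Triplicates, mean ± SEM.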

Experiment [2] is described as follows: Inhibition of lipoxygenase using linoleic acid as substrate after 10 mins preincubation. The method, boiled down:
as §1

Molecules are shown by their SMILES. Where only a bound is given, the exact number is not on record here.

In turn, `Cc1ccc(S(=O)(=O)N(C/C=C/c2ccccc2)c2ccc(C(=O)OC/C=C/c3ccccc3)cc2)cc1` yielded an inhibition in experiment [1] of 26.9%. Moreover, the IC50 in experiment [2] is > 600 µM. `O=c1cc(-c2ccccc2)oc2cc(O)c(O)c(O)c12` [BAICALEIN] came in with an IC50 in experiment [2] of 22.4 µM. Consider `Cc1ccc(S(=O)(=O)Nc2ccc(C(=O)O)cc2)cc1`, for which the inhibition in experiment [1] worked out at 99.4%. In experiment [2], this compound gave an IC50 of 139 µM. On the same counts, the results for `COC(=O)c1ccc(N(C)S(=O)(=O)c2ccc(C)cc2)cc1` are 88.5% and 189 µM.

`CCCCN(c1ccc(C(=O)O)cc1)S(=O)(=O)c1ccc(C)cc1`: the inhibition in experiment [1] came out at 99.4%. Moreover, the IC50 in experiment [2] came out at 61.4 µM. `CCCCCN(c1ccc(C(=O)O)cc1)S(=O)(=O)c1ccc(C)cc1`: in experiment [1], the inhibition was found to be 98.6%. Also, the IC50 in experiment [2] was 68.6 µM. On the same counts, the results for `C=CCN(c1ccc(C(=O)O)cc1)S(=O)(=O)c1ccc(C)cc1` are 96.2% and 219 µM. For `Cc1ccc(S(=O)(=O)N(C(=O)c2ccc(Cl)cc2)c2ccc(C(=O)O)cc2)cc1`, in that order: 98.1% and 176 µM. On the same counts, the results for `Cc1ccc(S(=O)(=O)N(Cc2ccccc2)c2ccc(C(=O)O)cc2)cc1` are 85.1% and 59.1 µM. In experiment [1], `Cc1ccc(S(=O)(=O)N(C(=O)c2ccccc2)c2ccc(C(=O)O)cc2)cc1` showed an inhibition of 99%. Besides, the IC50 in experiment [2] stood at 91.7 µM. On to `Cc1ccc(S(=O)(=O)Nc2ccc(C(=O)OCC#N)cc2)cc1`, for which, in experiment [1], the inhibition stood at 97%. The compound also came in with an IC50 in experiment [2] of 232 µM. On the same counts, the results for `CCOC(=O)c1ccc(N(CC)S(=O)(=O)c2ccc(C)cc2)cc1` are 97.6% and 231 µM. As for `O=c1c(O)c(-c2ccc(O)c(O)c2)oc2cc(O)cc(O)c12` [QUERCETIN], the IC50 in experiment [2] came out at 37.1 µM. `CC(C)=CCN(c1ccc(C(=O)O)cc1)S(=O)(=O)c1ccc(C)cc1`: the inhibition in experiment [1] was found to be 98.7%. This compound came in with an IC50 in experiment [2] of 15.8 µM.

In the case of `CCCN(c1ccc(C(=O)O)cc1)S(=O)(=O)c1ccc(C)cc1`, the inhibition in experiment [1] is 40%. The IC50 in experiment [2] was > 500 µM. On the same counts, the results for `Cc1ccc(S(=O)(=O)N(CCCl)c2ccc(C(=O)O)cc2)cc1` are 21.9% and > 600 µM.

The record behind these values is ChEMBL document CHEMBL2010755, “Synthesis of new sulfonamides as lipoxygenase inhibitors” (Bioorg Med Chem, 2012).
